The values below come from ChEMBL document CHEMBL3871279, “Bioactive Formylated Flavonoids from Eugenia rigida: Isolation, Synthesis, and X-ray Crystallography” (J Nat Prod, 2016).

In general, IC50 refers to the concentration that gives 50% inhibition. Usually MFC stands for the smallest concentration meeting the test's criterion for killing the fungus. By MIC is commonly meant the smallest concentration in the dilution series that meets the test's criterion for growth inhibition.

For data set [1], the system named is Staphylococcus aureus. In words: Antimicrobial activity against Staphylococcus aureus ATCC 29213 by broth microdilution method. Type of data set: functional. For orientation: Dilution methods test growth across graded concentrations, often in twofold steps.
Data set [2] relates to Cryptococcus neoformans. In words: Fungicidal activity against Cryptococcus neoformans ATCC 90113 after 70 to 74 hrs by broth microdilution method. The data set is classed as functional. In a few lines: (§1)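 Fungicidal end point from the broth microdilution plates (20% DMSO–saline serial dilutions, duplicate wells, OD630-corrected inocula, amphotericin B control). 5 μL from each clear well transferred to agar and incubated. MFC is the lowest test concentration allowing no growth on agar.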

A short description of data set [3]: Cytotoxicity against human KB cells assessed as reduction in cell viability after 48 hrs by neutral red dye-based assay. Type of data set: functional. In a few lines:
(§2)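 Cell lines from ATCC, seeded at 25 000 cells/well and incubated 24 h. Samples added at several concentrations, then 48 h further incubation. Viability read by modified Neutral Red uptake. IC50 taken from dose–response curves of percent decrease in viability against concentration. Doxorubicin positive control, DMSO vehicle control.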

For data set [4], the system named is Cryptococcus neoformans. Kind of data set: Antimicrobial activity against Cryptococcus neoformans ATCC 90113 after 70 to 74 hrs by broth microdilution method. Type of data set: functional. Summed up: (§3)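 Modified CLSI broth microdilution. Samples serially diluted in 20% DMSO–saline and plated in duplicate. Inocula set by correcting OD630 of suspensions in incubation broth to final target inocula. Amphotericin B drug control. Plates read before and after incubation at 530 nm, or at 544ex/590em for A. fumigatus. IC50 is the concentration giving 50% growth relative to controls. MIC is the lowest concentration allowing no growth.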

The nature of data set [5]: Cytotoxicity against human SK-MEL cells assessed as reduction in cell viability after 48 hrs by neutral red dye-based assay. The data set is classed as functional. Summed up: as §2
A short description of data set [6]: Cytotoxicity against human HeLa cells assessed as reduction in cell viability after 48 hrs by neutral red dye-based assay. Type of data set: functional. Summed up:
as §2

Data set [7] is described as follows: Cytotoxicity against human BT549 cells assessed as reduction in cell viability after 48 hrs by neutral red dye-based assay. The data set is classed as functional. To be noted: BT-549, 48 h. Summed up: as §2
For data set [8], the system named is Nakaseomyces glabratus. In words: Antimicrobial activity against Candida glabrata ATCC 90030 after 46 to 50 hrs by broth microdilution method. Type of data set: functional. In a few lines:
as §3

For data set [9], the system named is Staphylococcus aureus. Kind of data set: Antimicrobial activity against methicillin-resistant Staphylococcus aureus ATCC 33591 by broth microdilution method. The data set is classed as functional.
The nature of data set [10]: Cytotoxicity against human SKOV3 cells assessed as reduction in cell viability after 48 hrs by neutral red dye-based assay. The data set is classed as functional. Particulars: SK-OV-3, 48 h. In a few lines: as §2
Data set [11] is described as follows: Cytotoxicity against African green monkey Vero cells assessed as reduction in cell viability after 48 hrs by neutral red dye-based assay. Type of data set: toxicity. To be noted: African green monkey (Chlorocebus sabaeus). Summed up:
as §2

Data set [12] in a line: Cytotoxicity against pig LLC-PK1 cells assessed as reduction in cell viability after 48 hrs by neutral red dye-based assay. The data set is classed as toxicity. Particulars: pig (Sus scrofa). Summed up: as §2
The test system of data set [13] is Pichia kudriavzevii. Kind of data set: Antimicrobial activity against Candida krusei ATCC 6258 after 46 to 50 hrs by broth microdilution method. The data set is classed as functional. Summed up: as §3
Data set [14] has as its system Nakaseomyces glabratus. In words: Fungicidal activity against Candida glabrata ATCC 90030 after 46 to 50 hrs by broth microdilution method. The data set is classed as functional. Summed up: as §1
Data set [15] concerns Candida albicans. Kind of data set: Antimicrobial activity against Candida albicans ATCC 90028 after 46 to 50 hrs by broth microdilution method. The data set is classed as functional. In a few lines:
as §3

Data set [16] concerns Candida albicans. Kind of data set: Fungicidal activity against Candida albicans ATCC 90028 after 46 to 50 hrs by broth microdilution method. Type of data set: functional. In a few lines: as §1
Data set [17] has as its system Pichia kudriavzevii. Kind of data set: Fungicidal activity against Candida krusei ATCC 6258 after 46 to 50 hrs by broth microdilution method. Type of data set: functional. Summed up:
as §1

Data set [18] has as its system Aspergillus fumigatus. Kind of data set: Antimicrobial activity against Aspergillus fumigatus ATCC 204305 after 46 to 50 hrs by broth microdilution method. Type of data set: functional. In a few lines:
as §3

In data set [19] the test system is Aspergillus fumigatus. Kind of data set: Fungicidal activity against Aspergillus fumigatus ATCC 204305 after 46 to 50 hrs by broth microdilution method. Type of data set: functional. Summed up: as §1
Data set [20] has as its system Staphylococcus aureus. In words: microbe, parasite or virus in culture. Particulars: ATCC 33591.
Data set [21] relates to Staphylococcus aureus. In words: microbe, parasite or virus in culture. To be noted: ATCC 29213.
Where [22] appears, read: Nakaseomyces glabratus, ATCC 90030.

The structures appear in SMILES notation. Values after ≈ are worked out from the molar mass of the structure shown. Values joined by “and” are separate entries in the source; they are usually repeats but may differ in a detail not shown here. Equal values may be shown once.

For `O=Cc1c(O)cc(O)c(C(=O)CCc2ccccc2)c1O`, the IC50 in the data set on Staphylococcus aureus [1] was 17.4 µM; in [3] it was over 10 µM; in the data set on Cryptococcus neoformans [4], 10.5 µM; in data set [5], over 10 µM; in data set [6], over 10 µM; in data set [7] it was over 10 µM. For the same molecule, the half-maximal inhibitory concentration (IC50) in the data set with Nakaseomyces glabratus [8] (setting [22]) is 11.3 µM; with Staphylococcus aureus [9], 36.6 µM; in [10], over 10 µM. In the data set on Cryptococcus neoformans [2], the MFC was 17.4 µM (≈ 4.98 µg/mL). Further, the MIC is 17.4 µM (≈ 4.98 µg/mL) with Cryptococcus neoformans [4] and 69.9 µM (≈ 20 µg/mL) against Nakaseomyces glabratus [8] (setting [22]). The half-inhibitory concentration (IC50) at 48 h in data set [11] and in data set [12] was over 10 µM throughout.
Regarding `O=Cc1c(O)cc(O)c2c1O[C@@H](c1ccccc1)CC2=O`, the IC50 in data set [3] was over 10 µM; in the data set with Cryptococcus neoformans [4], 19.3 µM; in the data set with Pichia kudriavzevii [13], 41.2 µM; in data set [5] it was over 10 µM; in data set [6], over 10 µM; in [7], over 10 µM. In addition, the values for the IC50 (with Nakaseomyces glabratus [8] (setting [22]); in data set [10]) were 7.2 µM and over 10 µM, respectively. For the same molecule, the MFC against Nakaseomyces glabratus [14] is 70.4 µM (≈ 20 µg/mL). The molecule also registered an MIC against Nakaseomyces glabratus [8] (setting [22]) of 35.2 µM (≈ 10 µg/mL). The IC50 at 48 h in data set [11] and in data set [12] was over 10 µM each time.
`O=Cc1c(O)cc2c(c1O)C(=O)C[C@@H](c1ccccc1)O2`: the IC50 in data set [3] was over 10 µM; in the data set on Cryptococcus neoformans [4], 63.2 µM; with Pichia kudriavzevii [13], 33.2 µM; in [5] it was over 10 µM; in [6], over 10 µM; in data set [7], over 10 µM. Further, the IC50 in the data set with Nakaseomyces glabratus [8] (setting [22]) was 6.7 µM; in [10] it was over 10 µM. The MIC came to 70.4 µM (≈ 20 µg/mL) in the data set on Cryptococcus neoformans [4] and 35.2 µM (≈ 10 µg/mL) against Nakaseomyces glabratus [8] (setting [22]). In addition, the MFC with Nakaseomyces glabratus [14] turned out to be 70.4 µM (≈ 20 µg/mL). The IC50 at 48 h in data set [11] and in [12] was over 10 µM in each case.
Molecule `O=Cc1c(O)cc(O)c2c1O[C@H](c1ccccc1)CC2=O` gave a minimum fungicidal concentration (MFC) in the data set on Cryptococcus neoformans [2] of 70.4 µM (≈ 20 µg/mL). The IC50 in [3] is over 10 µM; in the data set on Cryptococcus neoformans [4] it was 44.4 µM; with Pichia kudriavzevii [13], 29.9 µM; in data set [5], over 10 µM; in [6], over 10 µM; in data set [7], over 10 µM. The IC50 with Nakaseomyces glabratus [8] (setting [22]) is 7.4 µM; in [10], over 10 µM. The MIC worked out at 70.4 µM (≈ 20 µg/mL) with Cryptococcus neoformans [4] and 35.2 µM (≈ 10 µg/mL) in the data set with Nakaseomyces glabratus [8] (setting [22]). In addition, the IC50 at 48 h in data set [11] and in [12] was over 10 µM throughout.
In the case of `O=Cc1c(O)cc(O)c(C(=O)/C=C/c2ccccc2)c1O`, the MFC in the data set with Cryptococcus neoformans [2] and against Nakaseomyces glabratus [14] was 70.4 µM (≈ 20 µg/mL) in each case. Further, the IC50 was over 10 µM in data set [3]; 24.5 µM with Cryptococcus neoformans [4]; 34.1 µM with Pichia kudriavzevii [13]; over 10 µM in data set [5]; 68.9 µM with Candida albicans [15]; over 10 µM in data set [6]. The IC50 is over 10 µM in [7]; 10 µM and 35.2 µM in the data set with Nakaseomyces glabratus [8]; over 10 µM in data set [10]. Besides, the lowest concentration to inhibit growth in the data set on Cryptococcus neoformans [4] (MIC) was 70.4 µM (≈ 20 µg/mL). The half-maximal inhibitory concentration (IC50) at 48 h in data set [11] and in [12] was over 10 µM throughout.
Take `O=Cc1c(O)cc2c(c1O)C(=O)C[C@H](c1ccccc1)O2`: the IC50 in [3] is over 10 µM; with Cryptococcus neoformans [4], 61.5 µM; in data set [5] it was over 10 µM; in data set [6] it was over 10 µM; in data set [7], over 10 µM; in the data set on Nakaseomyces glabratus [8] (setting [22]), 12.6 µM. Moreover, the IC50 in [10] is over 10 µM. In the data set with Nakaseomyces glabratus [14], this molecule came in with an MFC of 70.4 µM (≈ 20 µg/mL). Besides, 70.4 µM (≈ 20 µg/mL) was the least that counted as inhibitory against Nakaseomyces glabratus [8] (setting [22]) (MIC). The IC50 at 48 h in data set [11] and in data set [12] was over 10 µM in each case.
Take `O=Cc1c(O)cc2oc(-c3ccccc3)cc(=O)c2c1O`: the IC50 is over 10 µM in data set [3]; over 10 µM in data set [5]; over 10 µM in [6]; over 10 µM in [7]; 10.8 µM in the data set on Nakaseomyces glabratus [8] (setting [22]); over 10 µM in data set [10]. The IC50 at 48 h in data set [11] and in data set [12] was over 10 µM in each case.
With `O=C1CC(c2ccccc2)Oc2cc(O)cc(O)c21` (racemic), the IC50 in data set [3] was over 10 µM; with Cryptococcus neoformans [4], 28.8 µM; with Pichia kudriavzevii [13], 65.5 µM; in data set [5], over 10 µM; in data set [6], over 10 µM; in data set [7], over 10 µM. The half-maximal inhibitory concentration (IC50) in the data set on Nakaseomyces glabratus [8] (setting [22]) is 42.9 µM; in [10] it was over 10 µM. The molecule further displayed an MIC against Cryptococcus neoformans [4] of 78.1 µM (≈ 20 µg/mL). The IC50 at 48 h in [11] and in data set [12] was over 10 µM in each case.
As for `C[C@@H]1[C@H](O)[C@@H](C)/C=C/C=C/C=C/C=C/C=C/C=C/C=C/[C@H](O[C@@H]2O[C@H](C)[C@@H](O)[C@H](N)[C@@H]2O)C[C@@H]2O[C@](O)(C[C@@H](O)C[C@@H](O)[C@H](O)CC[C@@H](O)C[C@@H](O)CC(=O)O[C@H]1C)C[C@H](O)[C@H]2C(=O)O` [AMPHOTERICIN B], the MFC in the data set on Cryptococcus neoformans [2] is 0.3 µM (≈ 0.277 µg/mL); against Candida albicans [16] it was 0.7 µM (≈ 0.647 µg/mL); against Pichia kudriavzevii [17], 1.4 µM (≈ 1.29 µg/mL); with Nakaseomyces glabratus [14], 0.7 µM (≈ 0.647 µg/mL); against Aspergillus fumigatus [19] it was 5.4 µM (≈ 4.99 µg/mL). Moreover, the IC50 with Cryptococcus neoformans [4] worked out at 0.2 µM; with Pichia kudriavzevii [13] it was 0.6 µM; in the data set with Aspergillus fumigatus [18], 1400 nM; in the data set with Nakaseomyces glabratus [8] (setting [22]), 0.2 µM. Moreover, the MIC was 0.3 µM (≈ 0.277 µg/mL) against Cryptococcus neoformans [4], 1.3 µM (≈ 1.2 µg/mL) with Pichia kudriavzevii [13], 2.7 µM (≈ 2.5 µg/mL) in the data set on Aspergillus fumigatus [18] and 0.7 µM (≈ 0.647 µg/mL) in the data set on Nakaseomyces glabratus [8] (setting [22]).
Turning to `O=C(O)c1cn(C2CC2)c2cc(N3CCNCC3)c(F)cc2c1=O` [CIPROFLOXACIN], the values for the MBC in the data set on Staphylococcus aureus [20] and in the data set on Staphylococcus aureus [21] were 3 µM (≈ 0.994 µg/mL) and 1.5 µM (≈ 0.497 µg/mL), respectively. The molecule also displayed a half-maximal inhibitory concentration (IC50) with Staphylococcus aureus [9] of 0.2 µM.
On to `COc1cccc2c1C(=O)c1c(O)c3c(c(O)c1C2=O)C[C@@](O)(C(=O)CO)C[C@@H]3O[C@H]1C[C@H](N)[C@H](O)[C@H](C)O1` [DOXORUBICIN], for which the IC50 in data set [3] amounted to 3.8 µM; in [5] it was 1.5 µM; in [6], 4 µM; in [7] it was 3.6 µM; in [10], 2.6 µM. Further, the concentration for half-maximal inhibition (IC50) at 48 h was over 10 µM in data set [11] and 17 µM in data set [12].
